Data as given in ChEMBL document CHEMBL5303300, “EUbOPEN Chemogenomics Library - Multiplex” (2023).
“And” between values parts separate entries of the source, which are not always exact repeats. Equal values may be shown once.

How the values were obtained:
Fibroblast = experiment: Multiplex assay against human fibroblast; type: toxicity, cell-based; settings: number of replicates 2
Summary of the method: (§1)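 Cells stained live at seeding with Hoechst33342, BioTracker Green Microtubule Cytoskeleton Dye, MitoTracker Red and Annexin V Alexa Fluor 680 were imaged on a CQ1 microscope at 37°C and 5% CO2 after compound addition. Their classification by CellPathfinder machine-learning gating ran from Hoechst high-intensity objects versus normal cells, to healthy, pyknosed or fragmented nuclei among normal cells, to mitotic or apoptotic among pyknosed cells. Tubulin, mitochondrial-mass and membrane-permeability phenotypes are per cents of healthy-nucleus cells.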

HEK-293T = experiment: Multiplex assay against HEK293T; type: toxicity, cell-based; settings: human, number of replicates 2; summary of the method: as §1
[1] = 12 h, 1 µM, compound concentration 1 uM
[2] = 12 h, 10 µM, compound concentration 10 uM
[3] = 24 h, 1 µM, compound concentration 1 uM
[4] = 24 h, 10 µM, compound concentration 10 uM
[5] = 48 h, 1 µM, compound concentration 1 uM
[6] = 48 h, 10 µM, compound concentration 10 uM

CN1CCc2cc(Cl)c(O)cc2[C@@H](c2ccccc2)C1.Cl
Population Apoptotic (%) (Fibroblast; [1]): 46% and 55% | Population Fragmented Nuclei (%) (Fibroblast; [1]): 10% and 17% | Population Healthy Nuclei (%) (Fibroblast; [1]): 63% | Population Hoechst High Intensity Objects (%) (Fibroblast; [1]): 1% and 0% | Population Membrane Permeable-Phenotype (%) (Fibroblast; [1]): 10% and 6% | Population Mitochondria Different-Phenotype (%) (Fibroblast; [1]): 1% and 4% | Population Mitotic Cells (%) (Fibroblast; [1]): 53% and 44% | Population Normal (%) (Fibroblast; [1]): 98% and 99% | Population Pyknosed Nuclei (%) (Fibroblast; [1]): 26% and 18% | Population Tubulin-Different-Phenotype (%) (Fibroblast; [1]): 15% and 14% | Total Cell Count (Fibroblast; [1]): 175 and 235 | Population Apoptotic (%) (Fibroblast; [2]): 43% and 53% | Population Fragmented Nuclei (%) (Fibroblast; [2]): 11% and 17% | Population Healthy Nuclei (%) (Fibroblast; [2]): 71% and 78% | Population Hoechst High Intensity Objects (%) (Fibroblast; [2]): 0% | Population Membrane Permeable-Phenotype (%) (Fibroblast; [2]): 4% and 3% | Population Mitochondria Different-Phenotype (%) (Fibroblast; [2]): 3% and 4% | Population Mitotic Cells (%) (Fibroblast; [2]): 56% and 46% | Population Normal (%) (Fibroblast; [2]): 100% | Population Tubulin-Different-Phenotype (%) (Fibroblast; [2]): 21% and 12% | Total Cell Count (Fibroblast; [2]): 244 and 283 | Population Apoptotic (%) (Fibroblast; [3]): 52% and 62% | Population Fragmented Nuclei (%) (Fibroblast; [3]): 6% and 18% | Population Healthy Nuclei (%) (Fibroblast; [3]): 69% and 67% | Population Hoechst High Intensity Objects (%) (Fibroblast; [3]): 1% and 0% | Population Membrane Permeable-Phenotype (%) (Fibroblast; [3]): 12% and 7% | Population Mitochondria Different-Phenotype (%) (Fibroblast; [3]): 0% and 1% | Population Mitotic Cells (%) (Fibroblast; [3]): 47% and 37% | Population Normal (%) (Fibroblast; [3]): 98% and 100% | Population Pyknosed Nuclei (%) (Fibroblast; [3]): 23% and 14% | Population Tubulin-Different-Phenotype (%) (Fibroblast; [3]): 20% and 11% | Total Cell Count (Fibroblast; [3]): 161 and 242 | Population Apoptotic (%) (Fibroblast; [4]): 65% and 83% | Population Fragmented Nuclei (%) (Fibroblast; [4]): 16% and 21% | Population Healthy Nuclei (%) (Fibroblast; [4]): 76% | Population Hoechst High Intensity Objects (%) (Fibroblast; [4]): 0% | Population Membrane Permeable-Phenotype (%) (Fibroblast; [4]): 3% and 2% | Population Mitochondria Different-Phenotype (%) (Fibroblast; [4]): 2% and 0% | Population Mitotic Cells (%) (Fibroblast; [4]): 35% and 16% | Population Normal (%) (Fibroblast; [4]): 100% | Population Pyknosed Nuclei (%) (Fibroblast; [4]): 7% and 2% | Population Tubulin-Different-Phenotype (%) (Fibroblast; [4]): 20% and 10% | Total Cell Count (Fibroblast; [4]): 265 and 295 | Population Apoptotic (%) (Fibroblast; [5]): 53% and 75% | Population Fragmented Nuclei (%) (Fibroblast; [5]): 9% and 18% | Population Healthy Nuclei (%) (Fibroblast; [5]): 72% and 73% | Population Hoechst High Intensity Objects (%) (Fibroblast; [5]): 0% | Population Membrane Permeable-Phenotype (%) (Fibroblast; [5]): 8% and 4% | Population Mitochondria Different-Phenotype (%) (Fibroblast; [5]): 1% and 2% | Population Mitotic Cells (%) (Fibroblast; [5]): 46% and 25% | Population Normal (%) (Fibroblast; [5]): 100% and 99% | Population Pyknosed Nuclei (%) (Fibroblast; [5]): 18% and 8% | Population Tubulin-Different-Phenotype (%) (Fibroblast; [5]): 11% and 7% | Total Cell Count (Fibroblast; [5]): 175 and 251 | Population Apoptotic (%) (Fibroblast; [6]): 76% and 100% | Population Fragmented Nuclei (%) (Fibroblast; [6]): 21% and 26% | Population Healthy Nuclei (%) (Fibroblast; [6]): 73% and 72% | Population Hoechst High Intensity Objects (%) (Fibroblast; [6]): 0% | Population Membrane Permeable-Phenotype (%) (Fibroblast; [6]): 4% and 1% | Population Mitochondria Different-Phenotype (%) (Fibroblast; [6]): 0% | Population Mitotic Cells (%) (Fibroblast; [6]): 23% and 0% | Population Normal (%) (Fibroblast; [6]): 100% | Population Pyknosed Nuclei (%) (Fibroblast; [6]): 4% and 0% | Population Tubulin-Different-Phenotype (%) (Fibroblast; [6]): 12% and 3% | Total Cell Count (Fibroblast; [6]): 292 and 324 | Population Apoptotic (%) (HEK-293T; [1]): 48% and 46% | Population Fragmented Nuclei (%) (HEK-293T; [1]): 3% and 4% | Population Healthy Nuclei (%) (HEK-293T; [1]): 84% and 85% | Population Hoechst High Intensity Objects (%) (HEK-293T; [1]): 7% and 5% | Population Membrane Permeable-Phenotype (%) (HEK-293T; [1]): 5% and 3% | Population Mitochondria Different-Phenotype (%) (HEK-293T; [1]): 23% and 12% | Population Mitotic Cells (%) (HEK-293T; [1]): 51% and 53% | Population Normal (%) (HEK-293T; [1]): 92% and 94% | Population Pyknosed Nuclei (%) (HEK-293T; [1]): 12% and 10% | Population Tubulin-Different-Phenotype (%) (HEK-293T; [1]): 50% and 47% | Total Cell Count (HEK-293T; [1]): 505 and 645 | Population Apoptotic (%) (HEK-293T; [2]): 40% and 55% | Population Fragmented Nuclei (%) (HEK-293T; [2]): 4% | Population Healthy Nuclei (%) (HEK-293T; [2]): 87% and 85% | Population Hoechst High Intensity Objects (%) (HEK-293T; [2]): 6% and 8% | Population Membrane Permeable-Phenotype (%) (HEK-293T; [2]): 3% and 4% | Population Mitochondria Different-Phenotype (%) (HEK-293T; [2]): 11% | Population Mitotic Cells (%) (HEK-293T; [2]): 59% and 45% | Population Normal (%) (HEK-293T; [2]): 93% and 91% | Population Pyknosed Nuclei (%) (HEK-293T; [2]): 8% and 9% | Population Tubulin-Different-Phenotype (%) (HEK-293T; [2]): 54% and 52% | Total Cell Count (HEK-293T; [2]): 819 and 669 | Population Apoptotic (%) (HEK-293T; [3]): 47% and 31% | Population Fragmented Nuclei (%) (HEK-293T; [3]): 6% and 5% | Population Healthy Nuclei (%) (HEK-293T; [3]): 83% and 88% | Population Hoechst High Intensity Objects (%) (HEK-293T; [3]): 7% | Population Membrane Permeable-Phenotype (%) (HEK-293T; [3]): 1% and 3% | Population Mitochondria Different-Phenotype (%) (HEK-293T; [3]): 8% and 3%
